Reference: ChEMBL document CHEMBL1122255, “Synthesis and receptor binding studies relevant to the neuroleptic activities of some 1-methyl-4-piperidylidene-9-substituted-pyrrolo[2,1-b][3]benzazepine derivatives” (J Med Chem, 1983)

biological target: Muscarinic acetylcholine receptor; assay: Displacement of [3H]- QNB binding at the muscarinic-cholinergic binding site of rat brain S1

Compound | Ki [nM]
CN1CCC(=C2c3ccccc3C=Cn3cccc32)CC1 | 14.5
CN1CCC(=C2c3cc(C#N)ccc3C=Cn3cccc32)CC1 | 21
CN1CCC(=C2c3cc(Br)ccc3C=Cn3cccc32)CC1 | 18
CN1CCC(=C2c3cc(Cl)ccc3C=Cn3cccc32)CC1 | 20
CN1CCC(=C2c3cc(SC(F)(F)F)ccc3C=Cn3cccc32)CC1 | 88
CN1CCC(=C2c3ccccc3C=Cc3ccccc32)CC1 [CYPROHEPTADINE] | 4

Next, values leading:

Ki [nM] | Compound
9800 | CN1CCC(=C2c3cc(C(=O)O)ccc3C=Cn3cccc32)CC1
60 | CN1CCC(=C2c3cc(Br)ccc3CCn3cccc32)CC1
270 | CN1CCC(=C2c3cc(C#N)ccc3CCn3cccc32)CC1
48 | CN1CCC(=C2c3cc(Cl)ccc3CCn3cccc32)CC1
49 | CN1CCC(=C2c3ccccc3CCn3cccc32)CC1
250 | CN1CCC(=C2c3cc(SC(F)(F)F)ccc3CCn3cccc32)CC1
> 50000 | CN1CCC(=C2c3cc(C(=O)O)ccc3CCn3cccc32)CC1

biological target: T1, Alpha-2A adrenergic receptor (Bos taurus, UniProt Q28838); assay: Displacement of [3H]- clonidine radioligand binding at the alpha-2 adrenergic receptor binding site of calf cerebral cortex; format: tissue-based
T1 sequence (Q28838 whole entry): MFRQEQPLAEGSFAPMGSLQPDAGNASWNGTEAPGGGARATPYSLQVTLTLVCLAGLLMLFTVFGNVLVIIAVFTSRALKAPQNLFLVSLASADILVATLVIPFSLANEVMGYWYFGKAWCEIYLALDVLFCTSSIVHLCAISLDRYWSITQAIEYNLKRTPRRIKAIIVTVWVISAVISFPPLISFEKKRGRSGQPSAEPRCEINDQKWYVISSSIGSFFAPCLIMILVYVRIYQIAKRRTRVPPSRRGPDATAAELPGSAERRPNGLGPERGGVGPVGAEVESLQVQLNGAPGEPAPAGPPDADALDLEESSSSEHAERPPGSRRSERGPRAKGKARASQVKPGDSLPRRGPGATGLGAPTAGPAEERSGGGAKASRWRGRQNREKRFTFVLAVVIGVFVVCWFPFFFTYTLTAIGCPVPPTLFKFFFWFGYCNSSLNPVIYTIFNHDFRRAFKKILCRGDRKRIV
Procedure, shortened: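 Calf cerebral cortex membranes were incubated with [3H]clonidine (23 Ci/mmol) at 0.2 nM and 3–5 triplicate test concentrations. Nonspecific binding was defined with 100 nM clonidine. Bound ligand was isolated by rapid filtration and counted by liquid scintillation. IC50 for displacing specific binding came from percent inhibition–concentration data by regression.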

Compound | Ki [nM]
CN1CCC(=C2c3ccccc3C=Cn3cccc32)CC1 | 226
CN1CCC(=C2c3cc(C#N)ccc3C=Cn3cccc32)CC1 | 1030
CN1CCC(=C2c3cc(Br)ccc3C=Cn3cccc32)CC1 | 210
CN1CCC(=C2c3cc(Cl)ccc3C=Cn3cccc32)CC1 | 310
CN1CCC(=C2c3cc(SC(F)(F)F)ccc3C=Cn3cccc32)CC1 | 230

Next, values leading:

Ki [nM] | Compound
77000 | CN1CCC(=C2c3cc(C(=O)O)ccc3C=Cn3cccc32)CC1
430 | CN1CCC(=C2c3cc(Br)ccc3CCn3cccc32)CC1
2050 | CN1CCC(=C2c3cc(C#N)ccc3CCn3cccc32)CC1
600 | CN1CCC(=C2c3cc(Cl)ccc3CCn3cccc32)CC1
730 | CN1CCC(=C2c3ccccc3CCn3cccc32)CC1
330 | CN1CCC(=C2c3cc(SC(F)(F)F)ccc3CCn3cccc32)CC1

biological target: T2, Alpha-1A adrenergic receptor (Bos taurus, UniProt P18130); assay: Displacement of [3H]- prazosin radioligand binding at the alpha 1-adrenergic binding site of calf cerebral cortex; format: tissue-based
T2 sequence (P18130 whole entry): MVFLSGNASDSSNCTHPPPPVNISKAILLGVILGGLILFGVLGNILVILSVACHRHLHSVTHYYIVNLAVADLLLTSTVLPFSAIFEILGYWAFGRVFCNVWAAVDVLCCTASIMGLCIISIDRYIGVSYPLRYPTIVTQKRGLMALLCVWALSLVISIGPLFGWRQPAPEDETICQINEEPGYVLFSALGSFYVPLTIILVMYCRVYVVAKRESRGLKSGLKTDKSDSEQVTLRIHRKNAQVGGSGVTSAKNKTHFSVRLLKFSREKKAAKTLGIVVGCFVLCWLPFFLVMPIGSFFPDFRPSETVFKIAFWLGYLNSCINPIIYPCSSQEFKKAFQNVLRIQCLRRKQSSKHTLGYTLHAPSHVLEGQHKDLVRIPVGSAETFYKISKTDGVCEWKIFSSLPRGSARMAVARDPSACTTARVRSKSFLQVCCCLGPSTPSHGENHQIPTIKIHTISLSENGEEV

Compound | Ki [nM]
CN1CCC(=C2c3ccccc3C=Cn3cccc32)CC1 | 29
CN1CCC(=C2c3cc(C#N)ccc3C=Cn3cccc32)CC1 | 30
CN1CCC(=C2c3cc(Br)ccc3C=Cn3cccc32)CC1 | 19
CN1CCC(=C2c3cc(Cl)ccc3C=Cn3cccc32)CC1 | 20
CN1CCC(=C2c3cc(SC(F)(F)F)ccc3C=Cn3cccc32)CC1 | 13

The next lines start with the values.

Ki [nM] | Compound
1200 | CN1CCC(=C2c3cc(C(=O)O)ccc3C=Cn3cccc32)CC1
44 | CN1CCC(=C2c3cc(Br)ccc3CCn3cccc32)CC1
80 | CN1CCC(=C2c3cc(Cl)ccc3CCn3cccc32)CC1
130 | CN1CCC(=C2c3ccccc3CCn3cccc32)CC1
36 | CN1CCC(=C2c3cc(SC(F)(F)F)ccc3CCn3cccc32)CC1
